Rin1 Abl inh = blocks binding of human Rin1 to Abl; hit rate 0.4% among 360,000; P00519+Q13671; inhibition, % at 7.35 µM; TR-FRET Rin1/Abl binding, biochemical; AID 588664; in the data active means inhibition above about 5%, passing the limit was not always enough
ERp5 block = blocks human ERp5 reductase activity on insulin | ERp5 insulin aggregation, absorbance 650 nm, 90 min | Q15084 | inhibition, % at 9.99 µM | AID 651711 | hit rate 0.05% among 350,000;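 active means mean replicate inhibition above about 25%, with every replicate also reaching it, limit read from the data, passing the limit was not always enough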
Target sequence (Q15084 whole entry, looked up): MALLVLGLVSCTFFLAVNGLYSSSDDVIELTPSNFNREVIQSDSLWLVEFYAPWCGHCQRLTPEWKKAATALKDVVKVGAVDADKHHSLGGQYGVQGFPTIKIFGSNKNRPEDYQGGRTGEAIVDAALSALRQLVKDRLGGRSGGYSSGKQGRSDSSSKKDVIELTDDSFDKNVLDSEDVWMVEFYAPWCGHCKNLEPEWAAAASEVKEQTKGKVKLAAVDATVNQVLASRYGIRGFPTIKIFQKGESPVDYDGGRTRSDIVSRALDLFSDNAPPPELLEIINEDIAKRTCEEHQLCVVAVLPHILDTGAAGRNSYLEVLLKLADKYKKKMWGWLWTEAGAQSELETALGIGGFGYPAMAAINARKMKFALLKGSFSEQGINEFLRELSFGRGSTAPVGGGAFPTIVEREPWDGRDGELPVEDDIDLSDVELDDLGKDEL
CAL PDZ FP-1 = human CAL PDZ-peptide interaction inhibition; Q9HD26; purified CAL PDZ, TMR-peptide fluorescence polarization, 1 h; inhibition, % at 20 µM; hit rate 0.02% among 330,000; AID 504414;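 active means highest replicate inhibition of at least 40%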;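 further: plate controls were DMSO neutral control wells for no effect and unlabeled competitor peptide control wells for full effect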
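Test system: tagged CAL PDZ domain / Buffer or medium: sodium phosphate/NaCl buffer pH 7.4 with TCEP, IgG, Thesit / Reagent: TMR-labelled reporter peptide T*-PRC34 bound in PDZ groove / Compound dosing: single point, 20 µM / Schedule: 1 h incubation at room temperature before polarization reading / Technique: fluorescence polarization (mP) / Benchmarks: unlabelled peptide, DMSO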
ERAP1 HTS inh = blocks human ERAP1 aminopeptidase activity. AID 652197. hit rate 0.15% among 340,000. inhibition, % at 10.7 µM. Q9NZ08. recombinant ERAP1, Leu-AMC fluorescence, 60 min;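 active means mean replicate inhibition of at least 30%, or all replicates individually reaching that 30% level; inactive means mean below 30% and not every replicate reaching it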;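 further: 0% = neutral control wells and 100% = L-leucinethiol positive control wells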
PDI inh = blocks human protein disulfide isomerase activity | AID 588391 | inhibition, % at 10 µM | PDI insulin aggregation turbidity, A650, 90 min | hit rate 0.052% among 350,000;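 active means mean inhibition across replicates of 30% or more, whatever share of single replicates reach that level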
CAL PDZ FP-2 = blocks peptide binding to the human CAL PDZ domain; purified CAL PDZ, TMR-peptide fluorescence polarization, 1 h; inhibition, % at 24.9 µM; Q9HD26; AID 602252; hit rate 0.92% among 300,000;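 active means mean inhibition of at least 30% with at least half of replicates also reaching 30%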;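 further: 0% = DMSO neutral control and 100% = excess unlabeled competitor peptide PRC23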
Rin1-Abl confirm = Rin1-Abl interaction inhibition confirmation; shares compounds with Rin1 Abl inh; TR-FRET Rin1-Abl binding, purified proteins; inhibition, % at 7.35 µM; hit rate 49% among 1,300; AID 602124
GFP quencher = GFP fluorescence interference artifact; shares compounds with Rin1 Abl inh; inhibitors/quenchers counterscreen; inhibition, % at 6.75 µM; hit rate 8.5% among 1,300; AID 602125;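 further: ABL1-eGFP fusion protein alone without its partner RIN1-SBP; 0% = protein with vehicle and 100% = wells lacking protein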
GFP quench dose = GFP fluorescence interference dose response | shares compounds with Rin1 Abl inh | IC50, µM | GFP fluorescence interference/quenching counterscreen | 230 tested, under 10 active; call rule not given here;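 further: ABL1-eGFP fusion protein alone without its RIN1 binding partner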
An asterisk follows results filed as active; / = no result given. Shown are actives, neighbours in structure and some others; about 1.1% of the full set was active somewhere. Unless noted, no stated cut-off is given here; in the data, active means inhibition above about 6.5%; inactive means the rest.

SMILES | Rin1 Abl inh | ERp5 block | CAL PDZ FP-1 | ERAP1 HTS inh | PDI inh | CAL PDZ FP-2 | Rin1-Abl confirm | GFP quencher | others
Cc1cc(NC(=O)CSc2cn(CCNC(=O)c3ccccc3)c3ccccc23)no1 | 24.1* | / | -0.4 | / | / | / | 14.2* | 1.9
COc1cc2c(cc1OC)CN(CC(=O)Nc1cccc(C)c1)CC2 | 6.5* | / | -0.1 | / | 22.3 | -0.1 | 1.6 | -0.4
OCCN1CCN(c2ncnc3c2sc2nc(N4CCOCC4)c4c(c23)CCC4)CC1 | 14.5* | 1.9 | -3.1 | -5.6 | 7.9 | -0.2 | 22.8* | 1.8 | GFP quench dose=>67.6
CN(C)S(=O)(=O)c1ccc(NC(=O)COc2ncnc3c2cnn3-c2ccccc2)cc1 | 6.8* | / | -3.3 | / | 10.8 | -3.2 | 5.0 | 2.5
Cc1ccccc1OCC(=O)NCCNC(=O)c1ccccn1 | 14.8* | 0.2 | -3.6 | -1.5 | -2.8 | -4.7 | -0.9 | 1.0
CCC(=O)Nc1ccc2c(c1)C(=O)N(C)C[C@H](OC)[C@@H](C)CN(Cc1ccccc1F)[C@H](C)CO2 | / | -1.3 | / | 1.4 | / | / | / | /
Cc1nc(N/N=C/c2ccc(O)cc2O)cc(N2CCOCC2)n1 | 36.0* | 0.8 | 3.4 | -1.1 | 1.9 | 2.2 | 44.5* | -2.0 | GFP quench dose=>67.5
C[C@@H]1CN([C@H](C)CO)C(=O)c2cc(NC(=O)Nc3cccc4ccccc34)ccc2O[C@H]1CN(C)Cc1ccc(Cl)c(Cl)c1 | / | -3.0 | / | 0.4 | / | / | / | /
COc1cc2nc(Nc3cccc(F)c3)nc(N)c2cc1OC | 8.9* | 2.1 | -1.3 | -7.3 | 1.0 | -2.1 | 13.5* | 0.9
Cc1ccc(S(=O)(=O)Nc2cccc3c2O[C@@H](CN(C)Cc2ccc(C(=O)O)cc2)[C@@H](C)CN([C@@H](C)CO)C3=O)cc1 | / | -1.9 | / | 0.6 | / | / | / | /
CC(C)(O)C#Cc1cccc(-c2nc(C(=O)N[C@@H]3CCN(Cc4ccccc4)C3)cc3c2[C@H](CCO)N(S(=O)C(C)(C)C)C3)c1 (some centres undefined) | / | 3.4 | / | -2.5 | / | / | / | /
CCOC(=O)CCCCC(=O)c1[nH]c(=O)[nH]c1CSCCO | 78.4* | -1.5 | -1.3 | -1.9 | -1.6 | -4.2 | 82.0* | 0.0 | GFP quench dose=>67.5
COc1ccc(S(=O)(=O)Nc2ccc3c(c2)C(=O)N([C@@H](C)CO)C[C@@H](C)[C@H](CN(C)Cc2ccc4c(c2)OCO4)OCCCC[C@H](C)O3)cc1 | / | -2.6 | / | -1.9 | / | / | / | /
CO[C@H]1CN(C)C(=O)c2ccc(NC(C)=O)cc2OC[C@H](C)N(C(=O)C2CCC2)C[C@@H]1C | / | 1.1 | / | -0.8 | / | / | / | /
CCc1cc(=O)oc2cc3occ(C)c3cc12 | 10.9* | / | -0.2 | / | -3.3 | -3.1 | -1.8 | 1.6
Cc1[nH][nH]c(=O)c1C(c1c(C)[nH][nH]c1=O)c1cn(Cc2ccc(Cl)c(Cl)c2)c2ccccc12 | 14.2* | 8.1 | -1.3 | 0.4 | 3.2 | -1.4 | 0.2 | 3.0
CCOC(=O)CCCCC(=O)c1[nH]c(=O)[nH]c1CSc1nc(-c2ccccc2)c(C#N)c(=O)[nH]1 | 61.0* | -1.5 | -2.7 | -7.4 | 4.9 | -2.0 | 75.5* | 1.4 | GFP quench dose=>67.5
CO[C@H]1CN(C)C(=O)c2ccc(NS(=O)(=O)c3ccccc3)cc2OC[C@H](C)N(Cc2nccs2)C[C@H]1C | / | -2.0 | / | -1.2 | / | / | / | /
CCOc1ccc(-c2nnc(N3CCOCC3)c3ccccc23)cc1 | 12.0* | 0.2 | -2.2 | 1.9 | -5.2 | -4.7 | 6.7* | -0.7
CCc1nn(CC(=O)N2CCC(C(N)=O)CC2)c(=O)c2cc3occc3n12 | 11.8* | 2.9 | -0.2 | -2.8 | -4.2 | -9.7 | -0.5 | 0.4
CCCNC(=O)N1C[C@@H](C)[C@H](OC)CN(C)C(=O)c2ccc(NS(=O)(=O)CC(F)(F)F)cc2OC[C@H]1C | / | -0.1 | / | -0.5 | / | / | / | /
O=C([C@@H]1[C@@H](CO)[C@@H]2Cn3c(cccc3=O)[C@H]1N2C(=O)c1ccccn1)N1CCCCC1 | / | -0.4 | / | -4.1 | / | / | / | /
CC(C)CC#Cc1cnc2c(c1)C(=O)N([C@H](C)CO)C[C@@H](C)[C@H](CN(C)C(=O)c1cccnc1)O2 | / | -2.2 | / | -1.4 | / | / | / | /

Bioassay records deposited in PubChem by several laboratories.
